Key:
NSD3S = target: T1, NSD3S (Homo sapiens, UniProt Q9BZ95); experiment: Immunoblotting for NSD3S in 293FT cells; assay type: cell-based; conditions: 48-hour treatment; for NSD3 degradation (immunoblot): 293FT cells, indicated concentrations
T1 sequence (Q9BZ95 1-645 isoform Q9BZ95-3): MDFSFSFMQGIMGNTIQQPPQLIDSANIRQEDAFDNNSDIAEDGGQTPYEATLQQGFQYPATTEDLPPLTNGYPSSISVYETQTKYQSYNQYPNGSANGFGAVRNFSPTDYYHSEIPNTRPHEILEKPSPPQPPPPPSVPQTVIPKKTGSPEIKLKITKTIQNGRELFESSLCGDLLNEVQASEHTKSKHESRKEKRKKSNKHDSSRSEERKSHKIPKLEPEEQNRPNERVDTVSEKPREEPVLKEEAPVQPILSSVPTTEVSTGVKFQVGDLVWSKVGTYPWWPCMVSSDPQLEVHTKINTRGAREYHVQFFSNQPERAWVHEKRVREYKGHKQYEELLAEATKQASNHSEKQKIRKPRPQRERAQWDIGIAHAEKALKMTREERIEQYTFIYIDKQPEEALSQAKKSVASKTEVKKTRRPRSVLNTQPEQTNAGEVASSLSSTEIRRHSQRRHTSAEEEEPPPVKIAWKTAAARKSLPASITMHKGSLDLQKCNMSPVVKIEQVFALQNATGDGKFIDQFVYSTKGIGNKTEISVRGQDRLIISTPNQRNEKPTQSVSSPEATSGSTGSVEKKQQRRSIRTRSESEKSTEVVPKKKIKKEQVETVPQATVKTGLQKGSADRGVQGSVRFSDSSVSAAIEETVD
How it was run: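 293FT cells were grown in DMEM with 10% FBS and 1% penicillin/streptomycin. NSD3 was detected by western blot with rabbit anti-NSD3 antibody, using rabbit anti-GAPDH as loading control and HRP-linked secondary antibodies.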

cMyc [1] = experiment: Immunoblotting for cMyc protein levels; assay type: cell-based, human
How it was run: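 cMyc was detected by western blot with rabbit anti-cMyc antibody, using rabbit anti-GAPDH as loading control. VHL status was checked with mouse anti-VHL. VHL was knocked out by CRISPR/Cas9 and compared with WT cells. EOL-1 and MM1.S cells were grown in RPMI 1640 and 293FT cells in DMEM, each with 10% FBS and 1% penicillin/streptomycin.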

NSD3 [2] = target: T2, NSD3 (Homo sapiens, UniProt Q9BZ95); experiment: Ubiquitination assay of Flag-tagged NSD3S in 293FT cells; assay type: cell-based; conditions: 293FT cells expressing Flag-tagged NSD3S, 48-hour treatment
T2 sequence (Q9BZ95 1-645 isoform Q9BZ95-3): T1 sequence (Q9BZ95 1-645 isoform Q9BZ95-3)

[3] = system: CBLB, IFITM1, SELL and MAP7; experiment: RT-qPCR and western blots of NSD3-upregulated gene targets; assay type: cell-based, human; conditions: EOL-1 or MM1.S cells, 2.5 μM, 48 hours, compared to BI-9321 and MS9715N
How it was run: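 For mRNA, RT-qPCR relative expression was calculated by the 2−ΔΔCT method and normalized to the mean of beta-actin. For protein, western blots used rabbit anti-CBLB and rabbit anti-IFITM1 antibodies with rabbit anti-GAPDH as loading control. Cells were grown in RPMI 1640 with 10% FBS.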

[4] = system: EOL-1, RS4;11 and MM1.S cells; experiment: Cell growth inhibition assay; assay type: cell-based, human; conditions: for EC50: Homo sapiens, 192 h, read-out: EC50 (growth inhibition)
How it was run: (§1)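 Cells were kept in RPMI 1640 with 10% FBS and 1% penicillin/streptomycin. 0.5 million cells per well were seeded in triplicate and treated with various final compound concentrations, with compound-containing medium renewed every two days. Cultures were diluted to stay below 1×10^6/mL and counted automatically every two days. EC50 came from nonlinear regression over at least three experiments, given as mean ± SD.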

EOL-1 and MM1.S cells [5] = experiment: Apoptosis induction; assay type: cell-based, human; conditions: 2.5 μM, four-day treatment
How it was run: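 EOL-1 and MM1.S cells were grown in RPMI 1640 with 10% FBS and 1% penicillin/streptomycin. Lines were authenticated by genetic fingerprinting and screened monthly for mycoplasma. Apoptosis was assessed by western blot with rabbit anti-cleaved caspase-3 and anti-cleaved caspase-7 antibodies, detected with an HRP-linked anti-rabbit IgG secondary.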

EOL-1 and MM1.S cells [6] = experiment: Colony formation assay; assay type: cell-based, human; conditions: 2.5 μM
How it was run: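 20,000 cells per well were plated in triplicate. Medium containing compound or vehicle was replaced every four days. After 4 weeks, wells were stained with 100 μg/mL iodonitrotetrazolium chloride, and colonies were counted after overnight incubation.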

cMyc [7] = experiment: cMyc ubiquitination assay in EOL-1 cells; assay type: cell-based, human; conditions: 2.5 μM, 48-hour treatment
How it was run: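 Lysates were heat-denatured 5 min at 95°C, diluted with EBC, sonicated and cleared. Immunoprecipitation with antibody ran overnight at 4°C, then protein A/G magnetic beads for 3 h at 4°C. Blots were probed with mouse anti-ubiquitin.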

EOL-1 cells = experiment: Mass spectrometry-based global proteomic profiling; assay type: cell-based, human; conditions: 2.5 μM, 30 hours, more than 5,000 proteins detected
NSD3 [8] = target: T2, NSD3; experiment: Immunoblotting for NSD3 degradation in hematological cancer cells; assay type: cell-based
K562 cells = experiment: Cell growth inhibition assay in K562 cells; assay type: cell-based, human; conditions: 2.5 μM, ten days
How it was run: as §1

NSD3 PWWP1 domain = target: T3, NSD3 PWWP1 domain (Homo sapiens, UniProt Q9BZ95); experiment: Isothermal titration calorimetry; assay type: binding
T3 sequence (Q9BZ95 247-402): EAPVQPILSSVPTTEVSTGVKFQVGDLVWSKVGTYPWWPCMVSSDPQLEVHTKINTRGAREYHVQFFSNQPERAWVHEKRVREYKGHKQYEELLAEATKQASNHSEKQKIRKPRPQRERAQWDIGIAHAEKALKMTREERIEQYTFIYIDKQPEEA

cancer cells = conditions: ref Bottcher et al., 2019; cited from earlier work

Question: Which “NSD3 degradation (immunoblot)” value (NSD3S) does the source give for Cc1cc(CNCCCC(=O)NCCCCCCCCC(=O)N[C@H](C(=O)N2C[C@H](O)C[C@H]2C(=O)NCc2ccc(-c3scnc3C)cc2)C(C)(C)C)cc(C)c1-c1ncn(C)c1-c1ccnc2cc(F)ccc12 [Compound 5, (2S,4R)-1-((S)-2-(9-(4-((4-(5-(7-fluoroquinolin-4-yl)-1-methyl-1H-imidazol-4-yl)-3,5-dimethylbenzyl)amino)butanamido)nonanamido)-3,3-dimethylbutanoyl)-4-hydroxy-N-(4-(4-methylthiazol-5-yl)benzyl)pyrrolidine-2-carboxamide] here?
Answer: clearly induced NSD3 degradation at 10–40 μM

Question: Which results are given for Cc1cc(CNCCCC(=O)NCCCCCCCCC(=O)N[C@H](C(=O)N2C[C@H](O)C[C@H]2C(=O)N[C@@H](C)c2ccc(-c3scnc3C)cc2)C(C)(C)C)cc(C)c1-c1ncn(C)c1-c1ccnc2cc(F)ccc12 [MS9715, (2S,4R)-1-((S)-2-(9-(4-((4-(5-(7-fluoroquinolin-4-yl)-1-methyl-1H-imidazol-4-yl)-3,5-dimethylbenzyl)amino)butanamido)nonanamido)-3,3-dimethylbutanoyl)-4-hydroxy-N-((S)-1-(4-(4-methylthiazol-5-yl)phenyl)ethyl)pyrrolidine-2-carboxamide]?
Answer: protein levels of cMyc (cMyc [1]; EOL-1 and MM1.S cells, 2.5 μM, 48 hours): significant decrease in the protein levels of cMyc; cMyc depletion in VHL-deficient cells (cMyc [1]; VHL-deficient EOL-1 and 293FT cells relative to WT, 48-hour treatment): almost completely diminished; ubiquitination of cellular NSD3 (NSD3 [2]): induced ubiquitination of cellular NSD3 in a concentration-dependent manner; suppression of expression of CBLB, IFITM1, SELL and MAP7 [3]: superior effect; growth inhibitory activity ([4]; 2.5 μM, ten days, EOL-1, MM1.S and RS4;11 cells): effectively inhibited the growth; EC50 [4]: 2 to 4 µM; induction of apoptosis (EOL-1 and MM1.S cells [5]): induced a prominent increase of apoptosis; colony-forming capabilities (EOL-1 and MM1.S cells [6]): drastically decreased colony-forming capabilities; ubiquitination of cellular cMyc (cMyc [7]): significantly enhanced; NSD3 degradation in VHL knockout cells (NSD3S; 293FT cells with CRISPR/Cas9-mediated KO of VHL vs WT): abrogated the MS9715-mediated NSD3 degradation; proteome-wide selectivity (significantly downregulated proteins) (EOL-1 cells): NSD3 was the only protein showing significant downregulation; concentration-dependent depletion of cellular NSD3S (NSD3 [8]; EOL-1, MM1.S and MOLM13 cells, 48-hour treatment): concentration-dependent depletion of cellular NSD3S; depletion of NSD3S and NSD3L isoforms (NSD3 [8]; EOL-1 and MM1.S cells): led to depletion of both NSD3S and NSD3L isoforms; time-dependent NSD3S degradation (NSD3 [8]; EOL-1 and MM1.S cells, 2.5 μM): significant degradation occurring at as early as 24 hours; Dmax (NSD3 [8]; MOLM-13, read-out: maximum degradation (Dmax)): > 80%; DC50 (NSD3 [8]; read-out: half-maximal degradation concentration (DC50), MOLM13 cells, 48-hour treatment, mean ± SD from three independent experiments): 4.9 ± 0.4 µM; growth inhibitory activity (K562 cells): little growth inhibitory effect

Question: For Cc1cc(CNCCCC(=O)NCCCCNC(=O)C[C@H](NC(=O)[C@@H]2C[C@@H](O)CN2C(=O)[C@@H](NC(=O)C2(F)CC2)C(C)(C)C)c2ccc(-c3scnc3C)cc2)cc(C)c1-c1ncn(C)c1-c1ccnc2cc(F)ccc12 [Compound 6, (2S,4R)-1-((S)-2-(1-fluorocyclopropane-1-carboxamido)-3,3-dimethylbutanoyl)-N-((S)-3-((4-(4-((4-(5-(7-fluoroquinolin-4-yl)-1-methyl-1H-imidazol-4-yl)-3,5-dimethylbenzyl)amino)butanamido)butyl)amino)-1-(4-(4-methylthiazol-5-yl)phenyl)-3-oxopropyl)-4-hydroxypyrrolidine-2-carboxamide], which “NSD3 degradation (immunoblot)” value (NSD3S) is on record?
Answer: did not lead to effective degradation of NSD3

Question: With Cc1cc(CNCCCC(=O)NCCCCCCCCC(=O)N[C@H](C(=O)N2C[C@@H](O)C[C@@H]2C(=O)N[C@@H](C)c2ccc(-c3scnc3C)cc2)C(C)(C)C)cc(C)c1-c1ncn(C)c1-c1ccnc2cc(F)ccc12 [MS9715N, (2R,4S)-1-((S)-2-(9-(4-((4-(5-(7-fluoroquinolin-4-yl)-1-methyl-1H-imidazol-4-yl)-3,5-dimethylbenzyl)amino)butanamido)nonanamido)-3,3-dimethylbutanoyl)-4-hydroxy-N-((S)-1-(4-(4-methylthiazol-5-yl)phenyl)ethyl)pyrrolidine-2-carboxamide] as the compound, how does the EC50 [4] read?
Answer: > 10 µM

Question: What about the colony-forming capabilities (EOL-1 and MM1.S cells [6]) of the same compound?
Answer: little or no effect

Question: What about the Kd (NSD3 PWWP1 domain) of the same compound?
Answer: 1.62 ± 0.33 µM

Question: Which results are given for Cc1cc(CN)cc(C)c1-c1ncn(C)c1-c1ccnc2cc(F)ccc12 [BI-9321, reference compound]?
Answer: killing of cancer cells (cancer cells): does not lead to effective killing of cancer cells; EC50 [4]: > 10 µM; colony-forming capabilities (EOL-1 and MM1.S cells [6]): little or no effect

Question: For Cc1cc(CNCCCC(=O)NCCCCCNc2cccc3c2C(=O)N(C2CCC(=O)NC2=O)C3=O)cc(C)c1-c1ncn(C)c1-c1ccnc2cc(F)ccc12 (stereo not drawn) [Compound 2, N-(5-((2-(2,6-dioxopiperidin-3-yl)-1,3-dioxoisoindolin-4-yl)amino)pentyl)-4-((4-(5-(7-fluoroquinolin-4-yl)-1-methyl-1H-imidazol-4-yl)-3,5-dimethylbenzyl)amino)butanamide], which “NSD3 degradation (immunoblot)” value (NSD3S) is on record?
Answer: failed to degrade NSD3

Question: Which “NSD3 degradation (immunoblot)” value (NSD3S) does the source give for Cc1cc(CNCCCC(=O)NCCOCCOCCNc2cccc3c2C(=O)N(C2CCC(=O)NC2=O)C3=O)cc(C)c1-c1ncn(C)c1-c1ccnc2cc(F)ccc12 (stereo not drawn) [Compound 1, N-(2-(2-(2-((2-(2,6-dioxopiperidin-3-yl)-1,3-dioxoisoindolin-4-yl)amino)ethoxy)ethoxy)ethyl)-4-((4-(5-(7-fluoroquinolin-4-yl)-1-methyl-1H-imidazol-4-yl)-3,5-dimethylbenzyl)amino) butanamide] here?
Answer: failed to degrade NSD3

From paper PMC8882712 (Cell chemical biology, 2021)
